# No end group written: not given here.
# Columns and labels:
# Format in all cases: biochemical
# PMCA2 = target: T1, PMCA2 (Homo sapiens, UniProt Q01814); assay: Ca2+-Mg2+-ATPase of microsomes from overexpressing insect cells sf9
# T1 sequence (Q01814 1-1243): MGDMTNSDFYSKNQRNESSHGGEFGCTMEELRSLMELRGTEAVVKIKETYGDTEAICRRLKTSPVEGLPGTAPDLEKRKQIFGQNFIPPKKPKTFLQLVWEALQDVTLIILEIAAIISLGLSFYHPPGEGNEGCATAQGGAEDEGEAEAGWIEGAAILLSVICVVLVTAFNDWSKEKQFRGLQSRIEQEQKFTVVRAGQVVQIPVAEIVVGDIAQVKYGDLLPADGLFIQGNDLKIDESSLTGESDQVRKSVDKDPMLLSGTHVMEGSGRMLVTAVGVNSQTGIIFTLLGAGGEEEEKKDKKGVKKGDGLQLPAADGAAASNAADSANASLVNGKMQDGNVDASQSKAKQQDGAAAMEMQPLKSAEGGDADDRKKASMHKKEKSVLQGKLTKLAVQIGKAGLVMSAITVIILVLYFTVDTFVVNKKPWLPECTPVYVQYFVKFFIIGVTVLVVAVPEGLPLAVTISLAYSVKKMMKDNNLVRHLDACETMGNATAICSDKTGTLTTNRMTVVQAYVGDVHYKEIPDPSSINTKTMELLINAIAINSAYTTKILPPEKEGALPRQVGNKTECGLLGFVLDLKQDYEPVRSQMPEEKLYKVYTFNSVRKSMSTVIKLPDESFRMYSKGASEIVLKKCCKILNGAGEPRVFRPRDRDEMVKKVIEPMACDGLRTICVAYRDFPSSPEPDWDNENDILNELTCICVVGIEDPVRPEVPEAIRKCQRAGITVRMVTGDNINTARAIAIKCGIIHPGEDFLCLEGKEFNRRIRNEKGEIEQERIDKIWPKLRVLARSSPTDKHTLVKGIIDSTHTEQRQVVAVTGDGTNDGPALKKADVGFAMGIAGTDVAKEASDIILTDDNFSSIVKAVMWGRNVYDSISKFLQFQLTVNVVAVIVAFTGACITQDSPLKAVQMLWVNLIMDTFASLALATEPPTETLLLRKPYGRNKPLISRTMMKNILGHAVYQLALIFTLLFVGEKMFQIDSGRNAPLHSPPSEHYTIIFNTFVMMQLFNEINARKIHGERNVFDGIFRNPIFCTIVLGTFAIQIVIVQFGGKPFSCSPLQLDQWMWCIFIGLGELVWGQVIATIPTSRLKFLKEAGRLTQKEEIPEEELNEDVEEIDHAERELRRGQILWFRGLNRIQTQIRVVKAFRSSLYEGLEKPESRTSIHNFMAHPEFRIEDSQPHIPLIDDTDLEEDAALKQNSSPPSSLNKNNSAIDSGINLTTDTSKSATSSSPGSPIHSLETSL
# Outline: (§1)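 Sources: a plasma membrane-enriched fraction from rabbit duodenal mucosa, rich in PMCA1 with little PMCA4, and microsomes from baculovirus-infected Sf9 cells expressing PMCA2 or PMCA3. Activity was followed by NADH loss in a coupled assay at 37°C: basal Mg2+-ATPase, then CaCl2 added, difference taken. Each day's mean control activity was 100%. Ki was fitted by non-linear regression; 3–4 measurements over 2–4 days.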
# PMCA4 = PMCA4 (Homo sapiens, UniProt P23634); assay: PMCA Ca2+-Mg2+-ATPase in human erythrocyte ghosts, coupled enzyme assay
# Outline: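 Human erythrocyte leaky ghosts were EDTA-washed to strip calmodulin; 0.2–0.4 mg protein per assay. Pyruvate kinase–LDH coupled NADH assay at 37°C in 30 mM imidazole-HCl pH 7.0 with 0.1 mM ouabain, 6 mM MgCl2, 0.5 mM ATP, 0.5 mM EGTA and 4 μg/ml calmodulin. Basal Mg2+-ATPase was subtracted from activity after CaCl2 addition. Ki came from a non-linear fit, saturating substrates; 3–4 measurements over 2–4 days.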
# PMCA3 = target: T2, PMCA3 (Homo sapiens, UniProt Q16720); assay: Ca2+-Mg2+-ATPase of microsomes from overexpressing insect cells sf9
# T2 sequence (Q16720 1-1220): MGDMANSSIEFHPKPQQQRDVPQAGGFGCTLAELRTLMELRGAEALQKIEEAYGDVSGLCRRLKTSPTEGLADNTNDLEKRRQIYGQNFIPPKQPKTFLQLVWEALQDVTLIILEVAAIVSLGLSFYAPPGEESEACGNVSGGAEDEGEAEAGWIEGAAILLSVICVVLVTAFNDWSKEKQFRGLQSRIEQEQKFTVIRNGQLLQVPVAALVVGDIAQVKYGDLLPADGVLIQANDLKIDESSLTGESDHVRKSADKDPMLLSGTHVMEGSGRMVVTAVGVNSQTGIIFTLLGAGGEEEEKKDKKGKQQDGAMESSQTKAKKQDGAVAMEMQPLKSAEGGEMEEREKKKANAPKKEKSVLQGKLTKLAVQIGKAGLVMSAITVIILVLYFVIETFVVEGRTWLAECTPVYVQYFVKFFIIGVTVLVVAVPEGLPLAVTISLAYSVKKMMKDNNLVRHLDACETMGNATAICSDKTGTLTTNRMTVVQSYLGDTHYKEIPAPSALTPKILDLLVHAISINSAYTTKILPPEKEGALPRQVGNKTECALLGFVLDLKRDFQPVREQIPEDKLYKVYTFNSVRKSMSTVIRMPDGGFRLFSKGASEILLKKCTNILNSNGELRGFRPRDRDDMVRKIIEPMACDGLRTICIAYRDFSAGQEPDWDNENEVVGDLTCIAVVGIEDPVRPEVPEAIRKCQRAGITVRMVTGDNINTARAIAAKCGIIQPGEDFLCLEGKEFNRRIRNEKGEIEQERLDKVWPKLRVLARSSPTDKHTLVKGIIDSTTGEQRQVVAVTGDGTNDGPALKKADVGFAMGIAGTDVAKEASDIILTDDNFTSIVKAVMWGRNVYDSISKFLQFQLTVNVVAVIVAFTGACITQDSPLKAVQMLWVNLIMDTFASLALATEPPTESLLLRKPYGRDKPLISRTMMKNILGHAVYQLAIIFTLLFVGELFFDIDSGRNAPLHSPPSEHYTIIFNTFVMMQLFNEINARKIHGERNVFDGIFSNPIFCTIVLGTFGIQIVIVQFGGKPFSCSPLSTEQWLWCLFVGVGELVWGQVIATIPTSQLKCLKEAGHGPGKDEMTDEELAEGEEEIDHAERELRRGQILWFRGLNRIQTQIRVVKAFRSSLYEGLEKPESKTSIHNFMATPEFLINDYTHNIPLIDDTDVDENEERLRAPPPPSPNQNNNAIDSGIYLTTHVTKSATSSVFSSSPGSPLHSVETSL
# Outline: as §1
# PMCA1 = target: T3, PMCA1 (Oryctolagus cuniculus, UniProt Q00804); assay: Ca2+-Mg2+-ATPase of rabbit duodenal mucosal PM rich fraction
# T3 sequence (Q00804 1-1220): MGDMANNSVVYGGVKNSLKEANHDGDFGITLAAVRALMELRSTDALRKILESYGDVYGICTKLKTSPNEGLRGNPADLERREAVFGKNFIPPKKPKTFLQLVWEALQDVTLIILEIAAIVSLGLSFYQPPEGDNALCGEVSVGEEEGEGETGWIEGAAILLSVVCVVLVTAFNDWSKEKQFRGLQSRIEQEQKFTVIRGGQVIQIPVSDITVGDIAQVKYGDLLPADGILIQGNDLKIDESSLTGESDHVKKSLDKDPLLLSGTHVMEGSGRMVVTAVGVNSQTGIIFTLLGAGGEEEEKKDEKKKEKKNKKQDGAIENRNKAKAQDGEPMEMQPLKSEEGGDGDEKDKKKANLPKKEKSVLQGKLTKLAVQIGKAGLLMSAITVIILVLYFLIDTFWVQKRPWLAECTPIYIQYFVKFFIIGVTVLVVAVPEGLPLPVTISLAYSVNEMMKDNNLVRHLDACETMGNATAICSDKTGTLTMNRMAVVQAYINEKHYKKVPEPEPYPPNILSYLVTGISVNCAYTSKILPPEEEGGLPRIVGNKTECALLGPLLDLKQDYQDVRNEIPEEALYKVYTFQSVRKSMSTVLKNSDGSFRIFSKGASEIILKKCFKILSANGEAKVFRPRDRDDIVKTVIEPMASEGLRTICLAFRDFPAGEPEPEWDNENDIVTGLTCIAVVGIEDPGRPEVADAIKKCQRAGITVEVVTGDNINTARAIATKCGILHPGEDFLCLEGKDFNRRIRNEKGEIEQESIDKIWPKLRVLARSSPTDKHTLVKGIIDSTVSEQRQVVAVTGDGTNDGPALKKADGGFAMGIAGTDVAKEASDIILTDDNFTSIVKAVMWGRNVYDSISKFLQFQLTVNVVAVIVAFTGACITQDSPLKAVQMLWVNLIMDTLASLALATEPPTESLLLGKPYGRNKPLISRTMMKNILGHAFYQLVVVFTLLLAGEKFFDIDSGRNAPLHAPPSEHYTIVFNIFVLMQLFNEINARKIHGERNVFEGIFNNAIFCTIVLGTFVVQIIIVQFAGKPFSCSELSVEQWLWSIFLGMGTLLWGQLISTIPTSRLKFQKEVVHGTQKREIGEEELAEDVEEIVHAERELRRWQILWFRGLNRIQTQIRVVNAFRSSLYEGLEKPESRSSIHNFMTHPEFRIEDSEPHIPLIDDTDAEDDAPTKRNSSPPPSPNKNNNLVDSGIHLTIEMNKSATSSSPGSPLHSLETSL
# Outline: as §1
substance,measurement,setting,value
TAWSEVLDLLRRGGGSK-NH2 [caloxin 1c2],Ki,PMCA2,40 ± 10 µM
same,Ki,PMCA4,2.3 ± 0.3 µM
same,Ki,PMCA3,67 ± 8 µM
same,Ki,PMCA1,21 ± 6 µM
